Reference: ChEMBL document CHEMBL3396970, “Synthesis and biological evaluation of novel 2,3-disubstituted quinoxaline derivatives as antileishmanial and antitrypanosomal agents” (Eur J Med Chem, 2015)

How the values were obtained:
[1] = tested on: Trypanosoma cruzi; assay: Antitrypanosomal activity against epimastigote stage of Trypanosoma cruzi Y after 96 hrs by hemocytometry; assay type: functional, organism-based
Outline: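 Log-phase parasites (promastigotes 3-day, Warren's medium + 10% FBS, 25°C; epimastigotes 4-day, LIT + 10% FBS, 28°C) seeded at 1 × 10^6 cells/mL with compound (0.1-100 µM; DMSO ≤1%). Promastigotes read at 72 h, epimastigotes at 96 h, by hemocytometer counting. IC50 by nonlinear regression.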

[2] = tested on: Leishmania amazonensis; assay: Antileishmanial activity against promastigote stage of Leishmania amazonensis WHOM/BR/75/JOSEFA after 72 hrs by hemocytometry; assay type: functional, organism-based
[3] = Selectivity ratio of CC50 to IC50 for promastigote stage of Leishmania amazonensis WHOM/BR/75/JOSEFA; design: reference not given here
[4] = Selectivity ratio of CC50 for monkey LLC-MK2 cells to IC50 for epimastigote stage of epimastigote stage of Trypanosoma cruzi Y
[5] = Selectivity ratio of CC50 for mouse J774A1 cells to IC50 for promastigote stage of Leishmania amazonensis WHOM/BR/75/JOSEFA; assay type: ADME, cell-based, J774.A1; conditions: read-out: Ratio CC50/IC50
[6] = tested on: Trypanosoma cruzi; assay: Antitrypanosomal activity against trypomastigote stage of Trypanosoma cruzi Y infected in monkey LLC-MK2 cells after 96 hrs by Pizzi-Brener method; assay type: functional, organism-based
[7] = Selectivity ratio of CC50 for monkey LLC-MK2 cells to IC50 for epimastigote stage of epimastigote stage of Trypanosoma cruzi Y; assay type: ADME, cell-based; conditions: read-out: Ratio CC50/IC50

| SMILES | IC50 [1] [µM] | IC50 [2] [µM] | EC50 [6] [µM] | selectivity ratio [3] | selectivity ratio [4] | selectivity ratio [5] | selectivity ratio [7] |
| --- | --- | --- | --- | --- | --- | --- | --- |
| Cc1ccc(-c2nc3ccccc3nc2-c2ccccc2)cc1 | 35.7 | 8.9 |  |  |  |  |  |
| COc1ccc(-c2nc3ccccc3nc2-c2ccccc2)cc1 | 21.5 | 12.8 |  |  |  |  |  |
| c1ccc(-c2nc3ccccc3nc2-c2ccccc2)cc1 | > 100 | 21.1 |  |  |  |  |  |
| CSc1nc2ccc(Br)cc2nc1Cl | 47.8 | 57.9 | > 50 | 7.4 | 9.2 | 7.4 | 9.2 |
| CSc1nc2ccc(Cl)cc2nc1Cl | 39.4 | 45.3 | > 50 | 22.1 | 16.1 | 22.1 | 16.1 |
| COc1ccc2nc(-c3ccccc3)c(SC)nc2c1 | > 100 | > 100 |  |  |  |  |  |
| CSc1nc2ccccc2nc1-c1ccccc1 | > 100 | > 100 |  |  |  |  |  |
| COc1ccc(-c2nc3cc(OC)ccc3nc2-c2ccccc2)cc1 | > 100 | 40.5 |  |  |  |  |  |
| Cc1ccc(-c2nc3cc(Cl)ccc3nc2-c2ccccc2)cc1 | 36 | 24.3 |  |  |  |  |  |
| c1ccc(-c2nc3ccccc3nc2-c2ccc(OCCN3CCOCC3)cc2)cc1 | 40.3 | 6.2 | > 50 | 8.7 | 4.6 | 8.7 | 4.6 |
| COc1ccc(-c2nc3ccc(Cl)cc3nc2-c2ccccc2)cc1 | 43.8 | 31.5 | > 50 | 9.5 | 6.5 | 9.5 | 6.5 |
| Clc1ccc2nc(-c3ccccc3)c(-c3ccccc3)nc2c1 | 42.7 | 28.1 | > 50 | 6.6 | 6.1 | 6.6 | 6.1 |
| Clc1cc2nc(-c3ccccc3)c(-c3ccccc3)nc2cc1Cl | 54 | 5.3 | > 50 | 38.5 | 8.7 | 38.5 | 8.7 |
| Cc1ccc(-c2nc3cc(Cl)c(Cl)cc3nc2-c2ccccc2)cc1 | 83.4 | 22.2 | > 50 | 3.2 | 1.3 | 3.2 | 1.3 |
| Oc1ccc(-c2nc3ccccc3nc2-c2ccc(OCCN3CCCCC3)cc2)cc1 | 39.2 | 5.7 | > 50 | 8.2 | 1 | 8.2 | 1 |
| COc1ccc2nc(NC3CCCCC3)c(SC)nc2c1 | 30.5 | 29.8 | > 50 | 1.2 | 8.5 | 1.2 | 8.5 |
| COc1ccc2nc(SC)c(NC3CCCCC3)nc2c1 | 41 | 21.5 | > 50 |  |  | 2.4 | 1.8 |
| CSc1nc2ccc(Cl)cc2nc1NC1CCCCC1 | 52.3 | > 100 | > 50 |  | 4.8 |  | 4.8 |
| COc1ccc2nc(N(C)C)c(S(C)(=O)=O)nc2c1 | 25.2 | 35.9 | > 50 | 4.5 | 6.8 | 4.5 | 6.8 |
| CCCCNc1nc2cc(OC)ccc2nc1-c1ccccc1 | 66.8 | > 100 | > 50 |  | 12.5 |  | 12.5 |
| COc1ccc2nc(-c3ccccc3)c(NCCO)nc2c1 | > 100 | 72.8 | > 50 | 4.8 |  | 4.8 |  |
| COc1ccc2nc(-c3ccccc3)c(NCCN3CCCCC3)nc2c1 | 47.6 | 50.3 | > 50 | 0.9 | 3.8 | 0.9 | 3.8 |

Continued, in another order:

| IC50 [1] [µM] | IC50 [2] [µM] | EC50 [6] [µM] | SMILES | selectivity ratio [3] | selectivity ratio [4] | selectivity ratio [5] | selectivity ratio [7] |
| --- | --- | --- | --- | --- | --- | --- | --- |
| 10.8 | 29.6 | > 50 | CSC(=C[N+](=O)[O-])SC | 6 | 18.3 | 6 | 18.3 |
| 32 | 27.9 |  | COc1cccc(N/C(=C\[N+](=O)[O-])SC)c1 |  |  |  |  |
| 11.4 | 24.1 |  | CS/C(=C/[N+](=O)[O-])Nc1ccccc1 |  |  |  |  |
| 39 | 28.7 |  | COc1ccc(N/C(=C\[N+](=O)[O-])SC)cc1 |  |  |  |  |
| 61.9 | 42.3 |  | CS/C(=C/[N+](=O)[O-])Nc1ccc2c(c1)OCCO2 |  |  |  |  |
| 67.3 | 41.5 |  | CS/C(=C/[N+](=O)[O-])Nc1ccc(O)cc1 |  |  |  |  |
| 20.4 | 33 |  | CS/C(=C/[N+](=O)[O-])Nc1ccc(Br)cc1 |  |  |  |  |
| 70.1 | 21.9 |  | CS/C(=C/[N+](=O)[O-])NC1CCCCC1 |  |  |  |  |
| 19.7 | 19.7 |  | CS/C(=C/[N+](=O)[O-])Nc1ccc(F)cc1 |  |  |  |  |
| > 100 | 73.6 | > 50 | CS/C(=C/[N+](=O)[O-])NCCCCO | 11.1 |  | 11.1 |  |
| 90.1 | > 100 | > 50 | CS/C(=C/[N+](=O)[O-])NCCCO |  | 9.6 |  | 9.6 |
| 25.8 | 21.3 | > 50 | CS/C(=C/[N+](=O)[O-])Nc1ccc(Cl)cc1 | 6.9 | 7.3 | 6.9 | 7.3 |
| 38.7 | 93.6 | > 50 | COc1ccc2nc(Cl)c(SC)nc2c1 | 9.8 | 19.3 | 9.8 | 19.3 |
| 52.9 | 74.1 | > 50 | CSc1nc2ccccc2nc1Cl | 13.5 | 8.1 | 13.5 | 8.1 |
| > 100 | > 100 | > 50 | COc1ccc2nc(SC)c(Cl)nc2c1 |  |  |  |  |
| 83.6 | 42.8 | > 50 | COc1ccc2nc(N(C)C)c(SC)nc2c1 | 5.9 | 6.2 | 5.9 | 6.2 |
| 86.7 | 35.2 | > 50 | CCCCNc1nc2ccc(OC)cc2nc1SC | 2.1 | 3.1 | 2.1 | 3.1 |
| > 100 | 82.9 | > 50 | COc1ccc2nc(NCCO)c(SC)nc2c1 | 5 |  | 5 |  |
| 93.1 | 75.9 | > 50 | CCCCNc1nc2ccccc2nc1SC | 1.9 | 1.2 | 1.9 | 1.2 |
| > 100 | 96.2 | > 50 | CSc1nc2ccccc2nc1NCCO | 2.9 |  | 2.9 |  |
| 69.2 | 30.2 | > 50 | CCCCNc1nc2cc(OC)ccc2nc1SC | 3.5 | 1.1 | 3.5 | 1.1 |
| > 100 | > 100 | > 50 | COc1ccc2nc(SC)c(NCCO)nc2c1 |  |  |  |  |
| 95.7 | 26.9 | > 50 | COc1ccc2nc(SC)c(NCC(C)C)nc2c1 | 4.7 | 0.7 | 4.7 | 0.7 |
| 79.6 | 27.1 | > 50 | COc1ccc2nc(SC)c(NCCC(C)C)nc2c1 | 3.3 | 0.7 | 3.3 | 0.7 |
| 41.8 | 25.2 | > 50 | CCCCNc1nc2cc(Br)ccc2nc1SC | 5.1 | 0.9 | 5.1 | 0.9 |
| > 100 | > 100 | > 50 | CSc1nc2ccc(Br)cc2nc1NCCO |  |  |  |  |
| 69.9 | 27.6 | > 50 | COc1ccc2nc(NCC(C)C)c(SC)nc2c1 | 6.7 | 1 | 6.7 | 1 |
| 63.6 | 24.4 | > 50 | CCCCNc1nc2cc(Cl)ccc2nc1SC | 4.6 | 1 | 4.6 | 1 |
| 90.9 | 69.2 | > 50 | COc1ccc2nc(S(C)(=O)=O)c(NCCO)nc2c1 | 3.7 | 2.6 | 3.7 | 2.6 |
